# According to ChEMBL document CHEMBL4152384, “Pyrtriazoles, a Novel Class of Store-Operated Calcium Entry Modulators: Discovery, Biological Profiling, and in Vivo Proof-of-Concept Efficacy in Acute Pancreatitis” (J Med Chem, 2018):
# Active and inactive are the calls of the source. The rule behind the calls is not given here.
# What was measured:
# [1] = target: T1, Short transient receptor potential channel 1 & 3/Stromal interaction molecule 1/Calcium release-activated calcium channel protein 1 (Homo sapiens) (UniProt Q96D31+Q13507+Q13586+P48995); experiment: (§1) Modulation of TRPC1/TRPC3/STIM1/Orai1 in HEK cells assessed as induction of store-operated calcium entry by measuring residual activity at 10 uM preincubated for 30 mins followed by tBhQ-mediated Ca2+ depletion and Ca2+ re-addition to extracellular solution measured for 600 secs by Fluo-4 AM-based fluorometric assay relative to control; format: cell-based
# T1 sequence (P48995 whole entry partner): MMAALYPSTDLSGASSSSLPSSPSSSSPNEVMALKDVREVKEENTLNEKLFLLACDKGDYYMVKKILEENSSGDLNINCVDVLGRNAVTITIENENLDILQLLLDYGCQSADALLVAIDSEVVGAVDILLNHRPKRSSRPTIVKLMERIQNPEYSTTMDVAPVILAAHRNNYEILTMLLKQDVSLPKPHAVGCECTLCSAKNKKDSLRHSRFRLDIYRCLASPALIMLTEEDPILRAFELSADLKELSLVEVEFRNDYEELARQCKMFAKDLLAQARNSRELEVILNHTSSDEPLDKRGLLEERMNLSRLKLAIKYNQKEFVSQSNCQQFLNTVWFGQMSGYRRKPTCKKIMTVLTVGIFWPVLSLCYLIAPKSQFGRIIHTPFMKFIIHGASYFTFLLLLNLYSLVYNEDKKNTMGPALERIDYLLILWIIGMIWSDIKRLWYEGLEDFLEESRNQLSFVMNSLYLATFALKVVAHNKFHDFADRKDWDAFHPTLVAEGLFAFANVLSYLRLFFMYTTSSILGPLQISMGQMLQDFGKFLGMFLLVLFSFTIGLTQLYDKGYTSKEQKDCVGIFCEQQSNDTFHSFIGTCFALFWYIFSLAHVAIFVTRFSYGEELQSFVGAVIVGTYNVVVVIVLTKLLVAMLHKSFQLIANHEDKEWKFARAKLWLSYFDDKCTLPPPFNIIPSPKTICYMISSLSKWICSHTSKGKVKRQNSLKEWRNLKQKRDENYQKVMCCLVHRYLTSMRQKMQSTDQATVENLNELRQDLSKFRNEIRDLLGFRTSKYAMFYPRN
# T1 sequence (Q13507 whole entry partner): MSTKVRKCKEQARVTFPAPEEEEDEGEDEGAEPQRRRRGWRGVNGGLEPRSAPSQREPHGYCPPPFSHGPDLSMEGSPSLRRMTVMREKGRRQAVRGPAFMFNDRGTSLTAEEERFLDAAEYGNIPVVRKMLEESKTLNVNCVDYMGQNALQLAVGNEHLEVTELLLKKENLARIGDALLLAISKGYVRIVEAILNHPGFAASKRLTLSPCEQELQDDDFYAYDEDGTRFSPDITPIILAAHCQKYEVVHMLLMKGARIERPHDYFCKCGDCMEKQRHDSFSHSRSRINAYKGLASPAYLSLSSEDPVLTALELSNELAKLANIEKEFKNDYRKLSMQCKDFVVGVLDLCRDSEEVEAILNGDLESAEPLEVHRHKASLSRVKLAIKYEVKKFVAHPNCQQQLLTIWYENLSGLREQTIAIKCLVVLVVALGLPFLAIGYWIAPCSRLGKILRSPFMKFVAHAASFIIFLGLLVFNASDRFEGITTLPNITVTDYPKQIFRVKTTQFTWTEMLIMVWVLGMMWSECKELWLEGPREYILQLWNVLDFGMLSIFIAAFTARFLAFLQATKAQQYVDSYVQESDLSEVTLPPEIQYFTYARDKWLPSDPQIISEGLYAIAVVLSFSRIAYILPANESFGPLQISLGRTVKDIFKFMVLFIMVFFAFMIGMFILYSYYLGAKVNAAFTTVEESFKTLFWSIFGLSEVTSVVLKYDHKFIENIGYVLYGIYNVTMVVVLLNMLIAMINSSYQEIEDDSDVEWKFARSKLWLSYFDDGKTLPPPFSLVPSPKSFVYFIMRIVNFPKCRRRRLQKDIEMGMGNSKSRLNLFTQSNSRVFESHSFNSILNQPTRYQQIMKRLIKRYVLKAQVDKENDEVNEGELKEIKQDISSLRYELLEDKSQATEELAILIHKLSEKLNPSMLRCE
# T1 sequence (Q13586 23-685 partner limits assumed): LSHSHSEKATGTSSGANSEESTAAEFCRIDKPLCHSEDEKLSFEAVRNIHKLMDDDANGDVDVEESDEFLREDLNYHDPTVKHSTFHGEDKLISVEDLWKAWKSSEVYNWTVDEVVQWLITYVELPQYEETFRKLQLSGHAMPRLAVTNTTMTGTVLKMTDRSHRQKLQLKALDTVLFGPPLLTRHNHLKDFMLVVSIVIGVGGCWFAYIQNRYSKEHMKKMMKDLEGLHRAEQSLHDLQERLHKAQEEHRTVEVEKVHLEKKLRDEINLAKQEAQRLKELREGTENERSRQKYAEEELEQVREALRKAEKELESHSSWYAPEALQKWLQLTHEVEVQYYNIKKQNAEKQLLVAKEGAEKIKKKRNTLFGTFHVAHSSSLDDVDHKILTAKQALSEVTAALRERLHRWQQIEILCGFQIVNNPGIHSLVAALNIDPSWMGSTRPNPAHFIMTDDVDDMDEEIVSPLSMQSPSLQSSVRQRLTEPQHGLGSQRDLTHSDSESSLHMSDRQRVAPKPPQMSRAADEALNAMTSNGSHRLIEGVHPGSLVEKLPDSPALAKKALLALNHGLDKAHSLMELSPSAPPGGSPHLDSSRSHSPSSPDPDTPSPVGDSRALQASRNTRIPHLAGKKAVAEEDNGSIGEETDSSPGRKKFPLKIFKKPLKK
# T1 sequence (Q96D31 whole entry): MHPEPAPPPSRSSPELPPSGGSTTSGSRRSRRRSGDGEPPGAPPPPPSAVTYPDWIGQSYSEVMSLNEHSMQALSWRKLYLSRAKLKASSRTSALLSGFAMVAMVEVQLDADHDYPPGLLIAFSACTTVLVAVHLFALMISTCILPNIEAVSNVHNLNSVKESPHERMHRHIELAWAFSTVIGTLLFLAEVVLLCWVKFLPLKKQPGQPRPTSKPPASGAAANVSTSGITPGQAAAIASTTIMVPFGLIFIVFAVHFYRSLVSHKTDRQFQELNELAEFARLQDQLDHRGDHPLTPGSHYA
# Jurkat [2] = experiment: as §1, with “Induction” for “Modulation”, “store-operated calcium entry” for “TRPC1/TRPC3/STIM1/Orai1”, “human Jurkat” for “HEK”; format: cell-based
# [3] = target: T2, Stromal interaction molecule 1 & 2/Calcium release-activated calcium channel protein 1 (Mus musculus) (UniProt Q8BWG9+P70302+P83093); experiment: as §1, with “STIM1/STIM2/Orai1” for “TRPC1/TRPC3/STIM1/Orai1”, “mouse BV2” for “HEK”; format: cell-based
# [4] = target: Transient receptor potential cation channel subfamily V member 1 (Homo sapiens) (UniProt Q8NER1); experiment: Antagonist activity at TRPV1 (unknown origin) expressed in HEK cells assessed as inhibition of capsaicin-induced calcium increase at 10 uM by fura-2-based assay; format: cell-based
# Chain of Transient receptor potential cation channel subfamily V member 1 (Homo sapiens) (Q8NER1 whole entry): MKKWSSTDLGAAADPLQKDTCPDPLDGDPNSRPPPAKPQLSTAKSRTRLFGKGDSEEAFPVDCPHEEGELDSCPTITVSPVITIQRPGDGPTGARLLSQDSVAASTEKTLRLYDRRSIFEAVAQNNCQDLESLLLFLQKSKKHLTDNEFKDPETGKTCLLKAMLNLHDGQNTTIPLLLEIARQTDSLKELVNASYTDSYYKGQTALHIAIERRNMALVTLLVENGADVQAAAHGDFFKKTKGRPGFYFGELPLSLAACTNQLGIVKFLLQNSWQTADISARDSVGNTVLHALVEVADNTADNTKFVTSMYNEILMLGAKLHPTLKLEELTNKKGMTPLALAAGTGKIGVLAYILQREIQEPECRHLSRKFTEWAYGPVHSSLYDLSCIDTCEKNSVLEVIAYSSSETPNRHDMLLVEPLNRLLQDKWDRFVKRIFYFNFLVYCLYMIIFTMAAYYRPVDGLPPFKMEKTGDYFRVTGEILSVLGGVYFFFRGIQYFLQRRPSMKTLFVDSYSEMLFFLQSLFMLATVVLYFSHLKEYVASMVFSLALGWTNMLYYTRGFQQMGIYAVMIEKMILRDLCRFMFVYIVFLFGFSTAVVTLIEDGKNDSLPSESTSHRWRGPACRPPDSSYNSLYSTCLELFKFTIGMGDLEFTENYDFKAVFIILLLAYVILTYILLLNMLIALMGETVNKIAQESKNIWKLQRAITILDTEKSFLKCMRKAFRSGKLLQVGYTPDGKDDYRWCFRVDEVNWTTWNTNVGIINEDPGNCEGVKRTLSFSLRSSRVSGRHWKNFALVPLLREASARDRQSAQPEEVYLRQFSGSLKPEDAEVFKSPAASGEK
# How it was run: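 TRPV1-overexpressing Hek cells; calcium rise evoked by capsaicin (100 nM), test compounds at 10 μM; peak amplitude read out; mean ± SEM of 600 cells from 30 plates on four separate experimental days.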
# [5] = target: Transient receptor potential cation channel subfamily M member 8 (Homo sapiens) (UniProt Q7Z2W7); experiment: Antagonist activity at TRPM8 (unknown origin) expressed in HEK cells assessed as inhibition of menthol -mediated calcium increase at 10 uM by fura-2-based assay; format: cell-based
# Chain of Transient receptor potential cation channel subfamily M member 8 (Homo sapiens) (Q7Z2W7 whole entry, looked up): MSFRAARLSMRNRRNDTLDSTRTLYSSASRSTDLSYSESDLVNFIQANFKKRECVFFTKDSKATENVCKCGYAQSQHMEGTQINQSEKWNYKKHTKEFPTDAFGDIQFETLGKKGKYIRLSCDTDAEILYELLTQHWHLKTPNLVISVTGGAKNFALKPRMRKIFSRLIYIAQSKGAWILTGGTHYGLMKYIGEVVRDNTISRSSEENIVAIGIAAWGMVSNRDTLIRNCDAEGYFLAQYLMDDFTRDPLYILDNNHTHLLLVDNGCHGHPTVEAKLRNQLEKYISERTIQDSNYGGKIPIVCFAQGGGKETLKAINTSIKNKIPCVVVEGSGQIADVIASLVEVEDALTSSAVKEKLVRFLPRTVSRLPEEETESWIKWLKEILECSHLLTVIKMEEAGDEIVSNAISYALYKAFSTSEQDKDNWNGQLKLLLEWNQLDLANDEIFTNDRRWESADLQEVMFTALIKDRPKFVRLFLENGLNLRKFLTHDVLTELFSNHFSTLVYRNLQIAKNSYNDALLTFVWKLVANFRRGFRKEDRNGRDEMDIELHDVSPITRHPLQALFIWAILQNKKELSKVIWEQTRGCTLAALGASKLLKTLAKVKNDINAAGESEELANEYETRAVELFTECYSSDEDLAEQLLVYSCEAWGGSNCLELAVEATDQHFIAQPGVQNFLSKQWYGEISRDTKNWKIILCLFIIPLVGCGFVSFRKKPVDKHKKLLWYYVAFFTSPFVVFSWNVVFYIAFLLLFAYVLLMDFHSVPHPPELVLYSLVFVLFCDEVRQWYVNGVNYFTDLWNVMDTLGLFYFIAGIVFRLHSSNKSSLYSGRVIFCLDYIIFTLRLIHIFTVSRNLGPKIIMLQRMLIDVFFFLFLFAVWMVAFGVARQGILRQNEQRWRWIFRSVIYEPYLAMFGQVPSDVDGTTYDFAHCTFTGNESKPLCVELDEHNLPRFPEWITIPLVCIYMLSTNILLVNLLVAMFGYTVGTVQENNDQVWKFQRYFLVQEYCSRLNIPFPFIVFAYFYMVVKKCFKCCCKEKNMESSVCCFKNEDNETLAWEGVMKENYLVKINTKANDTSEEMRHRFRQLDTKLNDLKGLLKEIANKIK
# How it was run: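 TRPM8-overexpressing Hek cells; calcium rise evoked by menthol (100 μM), test compounds at 10 μM; peak amplitude read out; mean ± SEM of 600 cells from 30 plates on four separate experimental days.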
# [6] = Metabolic stability in CD1 mouse plasma assessed as residual compound level at 50 uM after 30 mins by LC-UV analysis; format: ADME, cell-free; conditions: read-out: Stability
# How it was run: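 Compounds incubated in mouse plasma for 30 min; percentage of residual substrate determined.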
# Jurkat [7] = experiment: as §1, with “Induction” for “Modulation”, “store-operated calcium entry” for “TRPC1/TRPC3/STIM1/Orai1”, “human Jurkat” for “HEK”, “100” for “10”; format: cell-based
# [8] = as §1, with “Induction” for “Modulation”, “store-operated calcium entry” for “TRPC1/TRPC3/STIM1/Orai1”, “human Jurkat” for “HEK”, “activity” for “activity at 10 uM”; format: cell-based
# [9] = Cytotoxicity against HEK cells assessed as cell viability at 10 uM by MTT assay relative to control; format: cell-based; conditions: human, read-out: Activity
# How it was run: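 Hek cells treated 24 h with compound at 10 μM; viability determined by MTT assay.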
# [10] = target: T2, Stromal interaction molecule 1 & 2/Calcium release-activated calcium channel protein 1 (Mus musculus); experiment: as §1, with “STIM1/STIM2/Orai1” for “TRPC1/TRPC3/STIM1/Orai1”, “mouse BV2” for “HEK”, “100” for “10”; format: cell-based
# [11] = target: T1, Short transient receptor potential channel 1 & 3/Stromal interaction molecule 1/Calcium release-activated calcium channel protein 1 (Homo sapiens); experiment: as §1, with “100” for “10”; format: cell-based
# [12] = target: Short transient receptor potential channel 1 & 3/Stromal interaction molecule 1/Calcium release-activated calcium channel protein 1 (Homo sapiens, UniProt P48995+Q13507+Q13586+Q96D31); experiment: as §1, with “activity” for “activity at 10 uM”; format: cell-based
# [13] = target: T1, Short transient receptor potential channel 1 & 3/Stromal interaction molecule 1/Calcium release-activated calcium channel protein 1 (Homo sapiens); experiment: as §1, with “increase in AUC of calcium entry” for “residual activity”, “3 to 100” for “10”; format: cell-based
# [14] = target: T2, Stromal interaction molecule 1 & 2/Calcium release-activated calcium channel protein 1 (Mus musculus); experiment: as §1, with “STIM1/STIM2/Orai1” for “TRPC1/TRPC3/STIM1/Orai1”, “mouse BV2” for “HEK”, “increase in AUC of calcium entry” for “residual activity”, “3 to 100” for “10”; format: cell-based
# [15] = system: voltage-gated calcium channel (Mus musculus); experiment: Antagonist activity at voltage-gated calcium channels in C57/BL6 mouse cerebellar granule cells assessed as inhibition of KCl-induced voltage dependent calcium entry at 10 uM by fura-2-based assay
# [16] = target: T1, Short transient receptor potential channel 1 & 3/Stromal interaction molecule 1/Calcium release-activated calcium channel protein 1 (Homo sapiens); experiment: as §1, with “increase in peak amplitude” for “residual activity”, “3 to 100” for “10”; format: cell-based
# Jurkat [17] = experiment: as §1, with “Induction” for “Modulation”, “store-operated calcium entry” for “TRPC1/TRPC3/STIM1/Orai1”, “human Jurkat” for “HEK”, “increase in AUC of calcium entry” for “residual activity”, “3 to 100” for “10”; format: cell-based
# [18] = target: T3, ORAI1/STIM1 (Homo sapiens) (UniProt Q96D31+Q13586); experiment: Modulation of Orai1/STIM1 (unknown origin) expressed in HEK cells assessed as potentiation of store-operated calcium currents in presence of 20 mM BAPTA by patch clamp assay relative to control; format: cell-based
# T3 sequence (Q13586 23-685 partner limits assumed): as the sequence (Q13586 23-685 partner limits assumed) above
# T3 sequence (Q96D31 whole entry): as the sequence (Q96D31 whole entry) above
# How it was run: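 Whole-cell ISOC recorded in Hek cells stably overexpressing Orai1 and transiently expressing STIM1; internal solution strongly buffered with 20 mM BAPTA; compound at 10 μM versus untreated control.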
# Homo sapiens = organism: Homo sapiens; experiment: Modulation of Orai1/STIM1 (unknown origin) expressed in HEK cells assessed as potentiation of store-operated calcium currents by measuring reduction in time constant of channel activation in presence of 20 mM BAPTA and 150 nM Ca2+ containing internal solution by patch clamp assay relative to control; format: cell-based
# [19] = target: T1, Short transient receptor potential channel 1 & 3/Stromal interaction molecule 1/Calcium release-activated calcium channel protein 1 (Homo sapiens); experiment: as §1, with “increase in slope” for “residual activity”, “3 to 100” for “10”; format: cell-based
# [20] = target: T2, Stromal interaction molecule 1 & 2/Calcium release-activated calcium channel protein 1 (Mus musculus); experiment: as §1, with “STIM1/STIM2/Orai1” for “TRPC1/TRPC3/STIM1/Orai1”, “mouse BV2” for “HEK”, “increase in slope” for “residual activity”, “3 to 100” for “10”; format: cell-based
# [21] = target: T2, Stromal interaction molecule 1 & 2/Calcium release-activated calcium channel protein 1 (Mus musculus); experiment: as §1, with “STIM1/STIM2/Orai1” for “TRPC1/TRPC3/STIM1/Orai1”, “mouse BV2” for “HEK”, “increase in peak amplitude” for “residual activity”, “3 to 100” for “10”; format: cell-based
# [22] = target: T3, ORAI1/STIM1 (Homo sapiens); experiment: Modulation of Orai1/STIM1 (unknown origin) expressed in HEK cells assessed as potentiation of store-operated calcium currents in presence of 20 mM BAPTA and 150 nM Ca2+ containing internal solution by patch clamp assay relative to control; format: cell-based
# [23] = system: voltage-gated calcium channel (Mus musculus); experiment: Antagonist activity at voltage-gated calcium channels in C57/BL6 mouse cerebellar granule cells assessed as inhibition of KCl-induced voltage dependent calcium entry at 10 uM by fura-2-based assay; remark: listed apart in the source
# Jurkat [24] = experiment: as §1, with “Induction” for “Modulation”, “store-operated calcium entry” for “TRPC1/TRPC3/STIM1/Orai1”, “human Jurkat” for “HEK”, “increase in peak amplitude” for “residual activity”, “3 to 100” for “10”; format: cell-based
# [25] = target: T1, Short transient receptor potential channel 1 & 3/Stromal interaction molecule 1/Calcium release-activated calcium channel protein 1 (Homo sapiens); experiment: as §1, with “entry” for “entry by measuring residual activity”, “800” for “600”; format: cell-based
# Jurkat [26] = experiment: as §1, with “Induction” for “Modulation”, “store-operated calcium entry” for “TRPC1/TRPC3/STIM1/Orai1”, “human Jurkat” for “HEK”, “increase in slope” for “residual activity”, “3 to 100” for “10”; format: cell-based
# [27] = target: T2, Stromal interaction molecule 1 & 2/Calcium release-activated calcium channel protein 1 (Mus musculus); experiment: as §1, with “STIM1/STIM2/Orai1” for “TRPC1/TRPC3/STIM1/Orai1”, “mouse BV2” for “HEK”, “entry” for “entry by measuring residual activity”, “800” for “600”; format: cell-based
# How it was run: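 Microplate Fluo-4 assay in mouse microglial BV-2 cells. Stores emptied with tBhQ (50 μM) in presence of compound (10 μM); extracellular Ca2+ re-added after 600 s and intracellular Ca2+ read fluorimetrically; SOCE expressed versus control.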
# Jurkat [28] = experiment: Induction of store-operated calcium entry in human Jurkat cells assessed as induction of store-operated calcium entry at 10 uM preincubated for 30 mins followed by tBhQ-mediated Ca2+ depletion and Ca2+ re-addition to extracellular solution measured for 800 secs by Fluo-4 AM-based fluorometric assay relative to control; format: cell-based
# [29] = Drug metabolism in CD1 mouse liver microsomes assessed as 1-(4-(4-(3-Carboxyphenyl)-1H-1,2,3-triazol-1-yl)phenyl)-5-(trifluoromethyl)-1H-pyrazole-4-carboxylic Acid metabolite formation at 50 uM after 60 mins by mass spectroscopic analysis; format: ADME, microsome
# [30] = Drug metabolism in CD1 mouse liver microsomes assessed as ester group hydrolysis at 50 uM after 60 mins in presence of NADPH/UDPGA; format: ADME, microsome; conditions: 1 h
# [31] = Drug metabolism in CD1 mouse liver microsomes assessed as ester group hydrolysis at 50 uM after 60 mins in absence of NADPH/UDPGA; format: ADME, microsome; conditions: 1 h
# [32] = Metabolic stability in CD1 mouse liver S9 fraction assessed as residual compound level at 50 uM after 1 hr; format: ADME, subcellular; conditions: read-out: Stability
# How it was run: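 Hydrolytic stability measured in mouse liver S9 fraction; residual substrate quantified after 1 h incubation.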
SMILES,Activity [1],Activity [3],Activity (Jurkat [2]),viability at 10 µM [9],further results
CCOC(=O)c1cnn(-c2ccc(-c3cn(CCCC(=O)O)nn3)cc2)c1C(F)(F)F,95.5%,69.9%,80.9%,,
CCOC(=O)c1cnn(-c2ccc(-n3cc(-c4ccc(C(=O)O)cc4)nn3)cc2)c1C(F)(F)F,52.1%,59.9%,67.7%,,
O=C(O)c1cccc(-c2cn(-c3ccc(-n4ncc(C(=O)OCc5ccccc5)c4C(F)(F)F)cc3)nn2)c1,10.5%,,,82.2%,
CCOC(=O)c1cnn(-c2ccc(-c3cn(-c4cccc(N)c4)nn3)cc2)c1C(F)(F)F,73.2%,61.3%,85.4%,,
CCOC(=O)c1cnn(-c2ccc(-c3cn(-c4ccc(Cl)cc4)nn3)cc2)c1C(F)(F)F,142%,153%,197%,,Activity [13]: Active; Activity [14]: Active; inhibition [15]: inactive; Activity [16]: Active; Activity (Jurkat [17]): Active; inhibition [4]: inactive; inhibition [5]: inactive; Activity [18]: Active; Activity (Homo sapiens): Active; Activity [19]: Active; Activity [20]: Active; Activity [21]: Active; Activity [22]: inactive; inhibition [23]: inactive; Activity (Jurkat [24]): Active; Activity [25]: inactive; Activity (Jurkat [26]): Active; Activity [27]: inactive; Activity (Jurkat [28]): inactive
CCOC(=O)c1cnn(-c2ccc(-c3cn(-c4cccc(C(=O)O)c4)nn3)cc2)c1C(F)(F)F,30%,56.7%,36.3%,,
CCOC(=O)c1cnn(-c2ccc(-c3cn(-c4ccc(C(=O)O)cc4)nn3)cc2)c1C(F)(F)F,69.3%,69.5%,60.3%,,
CCOC(=O)c1cnn(-c2ccc(NC(=O)c3cccc(C(=O)O)c3)cc2)c1C(F)(F)F,63.5%,,,65.9%,

# Second part, led by results:
Activity [1],Activity [3],SMILES,Activity (Jurkat [2]),viability at 10 µM [9],further results
81.4%,62.3%,CCOC(=O)c1cnn(-c2ccc(-c3cn(-c4ccncc4F)nn3)cc2)c1C(F)(F)F,67.1%,,
43.2%,65%,CCOC(=O)c1cnn(-c2ccc(-n3cc(-c4ccc(O)c(OC)c4)nn3)cc2)c1C(F)(F)F,21.6%,,
53%,61.3%,O=C(O)c1cccc(-c2cn(-c3ccc(-n4nc(C(F)(F)F)cc4C(F)(F)F)cc3)nn2)c1,61.7%,,
8.9%,40.7%,CCOC(=O)c1cnn(-c2ccc(NC(=O)C(Cl)=C(Cl)Cl)cc2)c1C(F)(F)F,6.1%,28.6%,"inhibition [4]: inactive; inhibition [5]: inactive; remaining at 0.5 h, 50 µM [6]: 20.4%; residual activity (Jurkat [7]): < 100%; IC50 [8]: 300 nM; residual activity [10]: < 100%; residual activity [11]: < 100%"
7.9%,,COC(=O)c1cnn(-c2ccc(-n3cc(-c4cccc(C(=O)O)c4)nn3)cc2)c1C(F)(F)F,,69.2%,"remaining at 0.5 h, 50 µM [6]: 6.5%"
10.3%,,O=C(Nc1ccc(-n2nc(C(F)(F)F)cc2C(F)(F)F)cc1)c1ccncc1F,,70.3%,inhibition [4]: Active; inhibition [5]: Active; IC50 [12]: 300 nM
3.5%,,CC(C)OC(=O)c1cnn(-c2ccc(-n3cc(-c4cccc(C(=O)O)c4)nn3)cc2)c1C(F)(F)F,,87.2%,"Drug metabolism [29]: Metabolite_Notdetected; inhibition [15]: inactive; inhibition [4]: inactive; Drug metabolism [30]: Metabolite_Detected; Drug metabolism [31]: Metabolite_Detected; inhibition [5]: inactive; remaining at 0.5 h, 50 µM [6]: 87.7%; inhibition [23]: inactive; IC50 [12]: 3100 nM; remaining at 1 h, 50 µM [32]: 81.3%"
81.7%,65.3%,CCOC(=O)c1cnn(-c2ccc(-n3cc(-c4cccc(N)c4)nn3)cc2)c1C(F)(F)F,89.3%,,
6.4%,,CCOC(=O)c1cnn(-c2ccc(-n3cc(-c4cccc(C(=O)NO)c4)nn3)cc2)c1C(F)(F)F,,67.5%,
